Compounds with a hit are over-represented: about 4.9% of the library has one in this group of screens.
STAT1 blocker – reduces IFN-gamma driven STAT1 reporter signal; inhibition, % at 5.5 µM; NIH 3T3 STAT1-luciferase reporter, luminescence; 0.35% of 200,000 active; AID 920;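 active = inhibition above a set limit, the mean inhibition across all tested compounds plus 3 SD, cut at about 34% in these data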
STAT3 activator – activators of IL-6 induced STAT3 signaling. U3A cells, IL-6 STAT3-luciferase reporter, luminescence; 100% = signal with IL-6 EC80 alone. activation (% of control), % at 5.6 µM. 0.91% of 190,000 active;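 active = activation above the screen-wide mean of compound activation plus 3 SD, cut at about 130% in these data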
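Test system: Human STAT1-deficient U3A cells with stable STAT3-luciferase reporter | Also added: Interleukin-6, 33 ng/mL | Timing: Compound pre-incubation 1 h before IL-6, then 6 h stimulation at 37 °C | Technique: Luciferase reporter luminescence | Read-out: Percent of IL-6-only median luminescence | Benchmarks: IL-6-only wells as 100% reference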
APP 5'UTR act – APP 5'UTR luciferase reporter activation | SH-SY5Y APP 5'UTR luciferase reporter, luminescence; zero percent = DMSO vehicle wells | activation, % at 2 µM | 1% of 190,000 active;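 active = activation above a set limit, based on mean plus 3 SD of controls, cut at about 140% in these data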
STAT3 inh – STAT3 signaling inhibition; U3A cells, IL-6 STAT3-luciferase reporter, luminescence; host cell line lacks STAT1; inhibition, % at 5.5 µM; 0.89% of 190,000 active; AID 862;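 active = inhibition above the mean inhibition across all screened compounds plus 3 SD, cut at about 44% in these data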
STAT1 activator – increases IFN-gamma driven STAT1 reporter signal. NIH 3T3 STAT1-luciferase reporter, luminescence; 100% = IFN-gamma alone, no compound. activation (% of control), % at 5.5 µM. 2.6% of 200,000 active. AID 932;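 active = activation above the screen-wide mean activation plus 3 SD, cut at about 130% in these data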
NF-kB expr up – NF-kB expression increase, human neuronal cells. fold change at 12.5 µM. NF-kB reporter expression; hits give high values. 1.6% of 190,000 active; in the data active = fold change above about 3.3
STAT1 activ conf – STAT1 activation, confirmation assay | shares compounds with STAT1 activator | NIH 3T3 STAT1-luciferase reporter, IFN-gamma potentiation, luminescence; 100% = IFN-gamma EC80 alone, no compound | activation (% of control), % at 5.7 µM | 97% of 1,200 active | AID 1262;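 active = activation above a set limit carried over from the earlier primary STAT1 screen, cut at about 140% in these data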
NFkB act STAT1ct – activates NF-kappaB, counter-screen to STAT1 activators; shares compounds with STAT1 activator; HEK293T NF-kB luciferase reporter, TNF-alpha stimulated, luminescence; 100% = TNF-alpha with vehicle only; activation (% of control), % at 5.7 µM; 43% of 1,200 active; AID 1306;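 active = activation above the mean of solvent-only control wells plus 3 SD, set per campaign, cut at about 130% in these data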;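 note: TNF-alpha given at a submaximal dose yielding about 80% of full reporter signal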
STAT3 act STAT1c – human STAT3 activation in STAT1 activator counter-screen; shares compounds with STAT1 activator; U3A cells STAT3-luciferase reporter, IL-6, luminescence; cells lack STAT1; 100 = IL-6 alone, no compound effect; activation (% of control), % at 5.7 µM; 46% of 1,200 active;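 active = activation above the solvent-only control well mean plus 3 SD, set per plate batch, cut at about 110% in these data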;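 note: higher means more STAT3 reporter activation so hits are non-selective activators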
Each line names hits and unclear results; the compound was inactive in the other large screens (follow-up assays come after a bar, where shown).

COc1ccc(NC(=O)C(Sc2nnc3ccccn23)c2ccccc2)cc1Cl (stereo not drawn)	none
CCc1cc2c(=O)c(-c3ccc4c(c3)OCCO4)coc2cc1OS(C)(=O)=O	STAT1 activator 156 | STAT1 activ conf 160 | NFkB act STAT1ct 137 | STAT3 act STAT1c 117
S=C(c1ccc(-c2ccc(Cl)cc2)o1)N1CCCCC1	APP 5'UTR act 184, STAT1 activator 181, NF-kB expr up 4.9 | STAT1 activ conf 222 | NFkB act STAT1ct 138 | STAT3 act STAT1c 115
CCSc1nnc(CSc2ncccn2)n1C	none (no result: NF-kB expr up)
NC(N)=N/N=C/c1ccccc1OC(F)F	none
Nc1c(Cl)ncnc1N/N=C/c1ccc2ccccc2n1	STAT1 activator 162 | STAT1 activ conf 161 | NFkB act STAT1ct inactive | STAT3 act STAT1c 138
C/C(=N/NC(=O)c1ccoc1C)c1cccc(NC(=O)C(F)(F)F)c1	STAT1 activator 156 | STAT1 activ conf inactive | NFkB act STAT1ct inactive | STAT3 act STAT1c inactive
Nc1ccccc1Nc1cc(-c2ccccc2)[nH]n1	STAT1 activator 225, NF-kB expr up 4.7 | STAT1 activ conf 179 | NFkB act STAT1ct inactive | STAT3 act STAT1c inactive
CN(C)/C=N/NC(=O)c1ccccc1	none
Cc1cc(C)nc(NC(=O)Nc2ccc3c(c2)OCO3)c1	APP 5'UTR act 228, STAT1 activator 156 | STAT1 activ conf 204 | NFkB act STAT1ct inactive | STAT3 act STAT1c inactive
O=C(N/N=C/c1c[nH]c2ccc(Br)cc12)c1ccc2c(c1)OCO2	none
Cc1nn(C)c(C)c1CNC(=O)Nc1ccc2c(c1)OCO2	none
COc1ccc(Nc2nccc3c2nnn3C)cc1	APP 5'UTR act 137, STAT1 activator 154 | STAT1 activ conf 167 | NFkB act STAT1ct inactive | STAT3 act STAT1c inactive
c1ccc2cc(OCc3nc4ccccc4[nH]3)ccc2c1	APP 5'UTR act 184, STAT1 activator 163, NF-kB expr up 5.1 | STAT1 activ conf 200 | NFkB act STAT1ct inactive | STAT3 act STAT1c inactive
COc1ccc2nc(NC(=O)Nc3ccccc3)sc2c1	APP 5'UTR act 189, STAT1 activator 205, NF-kB expr up 9.1 | STAT1 activ conf 280 | NFkB act STAT1ct inactive | STAT3 act STAT1c inactive
N#C/C(=N\Nc1ccc(Cl)cc1)C(=N)N1CCCCC1	APP 5'UTR act 190, STAT1 activator 223, NF-kB expr up 7.4 | STAT1 activ conf 316 | NFkB act STAT1ct 149 | STAT3 act STAT1c 118
O=C(Nc1ccc2c(c1)CCC2)c1ccccc1F	APP 5'UTR act 183, STAT1 activator 179, NF-kB expr up 8.3 | STAT1 activ conf 222 | NFkB act STAT1ct inactive | STAT3 act STAT1c inactive
CNC(=O)c1ccc(-c2nc(-c3ccccc3)cs2)cc1	STAT1 activator 169 | STAT1 activ conf 174 | NFkB act STAT1ct inactive | STAT3 act STAT1c inactive
COCCn1c(=O)[nH]c2cc(C(=O)NCCc3ccc(S(N)(=O)=O)cc3)ccc2c1=O	none
CCCC(=O)Nc1ccc(-c2nc3cc(C)c(C)cc3o2)cc1	STAT1 activator 202, NF-kB expr up 4.7 | STAT1 activ conf 224 | NFkB act STAT1ct 141 | STAT3 act STAT1c 122
C=CCn1c(SCc2cc(=O)n3ccsc3n2)nc2ccccc2c1=O	none
COC(=O)c1[nH]nc(C(=O)OC(C)(C)C)c1-c1ccccc1	none
CCn1ccnc1CN(C)Cc1cn(-c2ccccc2)nc1-c1ccc(OC)cc1F	none
CNc1nc(N2CCc3ccccc32)ncc1F	STAT1 activator 167, NF-kB expr up 5.1 | STAT1 activ conf 194 | NFkB act STAT1ct 139 | STAT3 act STAT1c 114
Cc1ccc(S(=O)(=O)N(C)C)cc1NC(=S)N1CCCCC1CO (stereo not drawn)	none
Cc1nc2c(ccc3nc(NC(=O)c4ccc5c(c4)OCCO5)sc32)s1	STAT1 activator 168, NF-kB expr up 5.4 | STAT1 activ conf 230 | NFkB act STAT1ct inactive | STAT3 act STAT1c inactive
CCCCn1nnnc1SCC(=O)c1ccc(C)c(C)c1	none
O=S(=O)(N/N=C\c1ccc(-c2ccccc2Cl)o1)c1ccccc1	none
O=C(NCCc1ccccc1)c1ccc(Cl)nc1	STAT1 activator 156 | STAT1 activ conf 163 | NFkB act STAT1ct inactive | STAT3 act STAT1c 121
N#C/C(=C\c1cccs1)C(=O)Nc1nccs1	STAT1 activator 207, NF-kB expr up 4.1 | STAT1 activ conf 229 | NFkB act STAT1ct 150 | STAT3 act STAT1c 114
CCc1c(C)[nH]c2nc3ccccc3n2c1=O	none
O=C(/C(C=Nc1ccc(Br)cc1)=C(/O)c1ccco1)C(F)(F)F	APP 5'UTR act 171, STAT1 activator 166, NF-kB expr up 5.7 | STAT1 activ conf 201 | NFkB act STAT1ct inactive | STAT3 act STAT1c inactive
COC(=O)c1sccc1NC(=O)Nc1cccc(C)c1	STAT1 activator 159 | STAT1 activ conf 177 | NFkB act STAT1ct 134 | STAT3 act STAT1c 123
CCc1ccc(C2c3[nH]c4ccccc4c3CCN2C(=O)CNC(N)=O)cc1 (stereo not drawn)	none
Cc1occc1C(=O)Nc1ccc2c(c1)CCC2	APP 5'UTR act 144, STAT1 activator 156, NF-kB expr up 4.7 | STAT1 activ conf 176 | NFkB act STAT1ct inactive | STAT3 act STAT1c inactive
O=c1[nH]cnc2scc(-c3ccc(-c4ccccc4)cc3)c12	STAT1 activator 159 | STAT1 activ conf 214 | NFkB act STAT1ct inactive | STAT3 act STAT1c inactive
Cc1cccc(NC(=O)Nc2cc(C)cc(C)n2)c1	APP 5'UTR act 173, STAT1 activator 169 | STAT1 activ conf 193 | NFkB act STAT1ct inactive | STAT3 act STAT1c inactive
Cc1cc(C)nc(SCc2csc(-c3ccccc3)n2)n1	APP 5'UTR act 146, STAT1 activator 169, NF-kB expr up 4.5 | STAT1 activ conf 187 | NFkB act STAT1ct inactive | STAT3 act STAT1c inactive
CCN(CC)CCCNC(=O)c1cc(-c2ccc(Cl)c(Cl)c2)on1	none
N#C/C(=C\c1ccco1)c1nc2ccccc2s1	APP 5'UTR act 138, STAT1 activator 173 | STAT1 activ conf 218 | NFkB act STAT1ct inactive | STAT3 act STAT1c 142

Assay outcomes: PubChem, several laboratories
